Measurements reported in ChEMBL document CHEMBL1153956, “Synthesis of protein tyrosine phosphatase 1B inhibitors: model validation and docking studies” (Bioorg Med Chem Lett, 2009).
pIC50: −log10 of the molar value.

Assays:
[1] = target: T1, Tyrosine-protein phosphatase non-receptor type 1 (Homo sapiens, UniProt P18031); test: Inhibition of PTP1B
T1 sequence (P18031 whole entry): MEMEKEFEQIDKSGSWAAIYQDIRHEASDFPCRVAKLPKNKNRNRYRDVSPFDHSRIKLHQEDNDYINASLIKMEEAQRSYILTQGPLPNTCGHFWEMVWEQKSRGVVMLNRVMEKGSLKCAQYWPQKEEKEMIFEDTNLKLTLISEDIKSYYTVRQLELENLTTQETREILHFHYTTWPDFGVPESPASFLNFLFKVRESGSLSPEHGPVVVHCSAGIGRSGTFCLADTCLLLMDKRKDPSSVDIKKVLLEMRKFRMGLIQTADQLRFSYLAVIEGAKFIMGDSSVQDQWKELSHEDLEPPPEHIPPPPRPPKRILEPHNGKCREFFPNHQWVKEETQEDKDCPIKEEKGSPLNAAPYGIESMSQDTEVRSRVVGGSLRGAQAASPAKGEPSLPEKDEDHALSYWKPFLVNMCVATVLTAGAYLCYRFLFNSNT
Outline: (§1)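 PTP1B was pre-incubated with test compound for 10 min in the reaction system, at graded doses for IC50 or at a single fixed concentration for percent inhibition. Residual activity was measured by the Goldstein method with 10 mM PNPP in 50 mM HEPES pH 7.0 containing 1 mM EDTA and DTT. Peroxovanadate served as control. The reaction was stopped with 0.1 N NaOH and read at 410 nm. p-Nitrophenolate was quantified using ε = 1.78 × 10⁴ M⁻¹ cm⁻¹.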

Rattus norvegicus [2] = test: Antidiabetic activity in sucrose loaded Sprague-Dawley rat model assessed as reduction in blood glucose level at 100 mg/kg; assay type: functional; set-up: scale not given: the % may be the effect or the level left
[3] = target: T2, Tyrosine-protein phosphatase non-receptor type 1 (Homo sapiens) (UniProt P18031); test: Inhibition of PTP1B at 100 uM; outline: as §1
T2 sequence (whole entry): T1 sequence (P18031 whole entry)

Rattus norvegicus [4] = test: Antidiabetic activity in streptozotocin-induced diabetic Sprague-Dawley rat model assessed as reduction in blood glucose level at 100 mg/kg; assay type: functional; set-up: scale not given: the % may be the effect or the level left
Outline: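 Streptozotocin-induced diabetic rats received compound, vehicle or metformin as reference standard. Blood glucose was monitored before dosing and up to 24 h after administration. Activity is expressed as percent sugar-lowering effect.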

Work on `COc1ccc(CCNC(=O)COc2ccccc2)cc1` yielded a pIC50 [1] of 4.15, an Activity (Rattus norvegicus [2]) of 24.6% and an inhibition [3] of 68.2%. The Activity (Rattus norvegicus [4]) was 20.6%.

Work on `COc1ccc(CCNC(=O)Cc2ccccc2[N+](=O)[O-])cc1` yielded a pIC50 [1] of 4.06, an Activity (Rattus norvegicus [2]) of 19.8% and an inhibition [3] of 62.5%. It also gave an Activity (Rattus norvegicus [4]) of 17.5%.

`COc1ccc(CCNC(=O)Cc2cccc3ccccc23)cc1` was tested, and the pIC50 [1] was 4.16, the Activity (Rattus norvegicus [2]) was 25.1% and the inhibition [3] was 76.9%. The Activity (Rattus norvegicus [4]) was 24.1%.

With `CN(C)C(=N)NC(=N)N` [METFORMIN] the Activity (Rattus norvegicus [2]) was 27.2% and the Activity (Rattus norvegicus [4]) was 23.9%.
